Assay [1] concerns Pseudomonas aeruginosa. The assay is described as follows: Induction of mexCD-oprJ expression in Pseudomonas aeruginosa PAO1 K767 at 3 ug/ml after 2.5 hrs by semiquantitative RT-PCR. Format: functional, organism-based.
Assay [2] deals with Pseudomonas aeruginosa. In words: Induction of mexCD-oprJ expression in Pseudomonas aeruginosa PAO1 K767 at 100 ug/ml after 2.5 hrs by semiquantitative RT-PCR. Format: functional, organism-based.
Assay [3] relates to Pseudomonas aeruginosa. In words: Induction of mexCD-oprJ expression in Pseudomonas aeruginosa PAO1 K767 at 2.5 ug/ml after 2.5 hrs by semiquantitative RT-PCR. Format: functional, organism-based.
The test system of assay [4] is Pseudomonas aeruginosa. In words: Induction of mexCD-oprJ expression in mexB and mexXY deficient and AlgU-positive Pseudomonas aeruginosa K1542 at 2.5 ug/ml by semiquantitative RT-PCR. Format: functional, organism-based.
The test system of assay [5] is Pseudomonas aeruginosa. In words: Induction of mexCD-oprJ expression in mexB and mexXY deficient and AlgU-negative Pseudomonas aeruginosa K2897 at 0.33 ug/ml by semiquantitative RT-PCR. Format: functional, organism-based.
The subject of assay [6] is Pseudomonas aeruginosa. In words: Induction of mexCD-oprJ expression in AlgU and NfxB-positive Pseudomonas aeruginosa K767. Format: functional, organism-based.
Assay [7] has as its system Pseudomonas aeruginosa. The assay is described as follows: Induction of mexCD-oprJ expression in AlgU-positive and NfxB-negative Pseudomonas aeruginosa K1536. Format: functional, organism-based.
Assay [8] has as its system Pseudomonas aeruginosa. In words: Induction of mexCD-oprJ expression in Pseudomonas aeruginosa K2895 harboring plasmid pMMB206. Format: functional, organism-based.
Assay [9] has as its system Pseudomonas aeruginosa. In words: Induction of mexCD-oprJ expression in Pseudomonas aeruginosa K2895 harboring plasmid pMMB206 carrying AlgU gene. Format: functional, organism-based.
Assay [10] concerns Pseudomonas aeruginosa. The assay is described as follows: Antimicrobial activity against CDJ and AlgU-positive Pseudomonas aeruginosa K1542. Format: functional.
In assay [11] the test system is Pseudomonas aeruginosa. The assay is described as follows: Antimicrobial activity against CDJ-negative and AlgU-positive Pseudomonas aeruginosa K2896. Format: functional.
Assay [12] deals with Pseudomonas aeruginosa. The assay is described as follows: Antimicrobial activity against CDJ-positive and AlgU-negative Pseudomonas aeruginosa K2897. Format: functional. The procedure, abridged:
(§1)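 Broth susceptibility testing of P. aeruginosa strains in LB at 37°C. Strains are defined by mexCD-oprJ status (CDJ+ means present and CHX-inducible but not expressed untreated; CDJ− means deleted) and by algU status.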

Assay [13] concerns Pseudomonas aeruginosa. The assay is described as follows: Antimicrobial activity against CDJ and AlgU-negative Pseudomonas aeruginosa K2898. Format: functional. The procedure, abridged:
as §1

Assay [14] has as its system Pseudomonas aeruginosa. In words: Antimicrobial activity against CDJ and AlgU-positive Pseudomonas aeruginosa K767. Format: functional.
Assay [15] concerns Pseudomonas aeruginosa. The assay is described as follows: Antimicrobial activity against CDJ-negative and AlgU-positive Pseudomonas aeruginosa K1521. Format: functional. The procedure, abridged:
as §1

In assay [16] the test system is Pseudomonas aeruginosa. The assay is described as follows: Antimicrobial activity against CDJ-positive and AlgU-negative Pseudomonas aeruginosa K2443. Format: functional.
The subject of assay [17] is Pseudomonas aeruginosa. In words: Antimicrobial activity against CDJ-positive and AlgU-negative Pseudomonas aeruginosa K2443 harboring plasmid pMMB206. Format: functional.
Assay [18] deals with Pseudomonas aeruginosa. In words: Antimicrobial activity against CDJ-positive and AlgU-negative Pseudomonas aeruginosa K2443 harboring plasmid pMMB206 carrying AlgU gene. Format: functional.
Assay [19] deals with Pseudomonas aeruginosa. In words: Antimicrobial activity against NfxB-negative and AlgU-positive Pseudomonas aeruginosa K1536. Format: functional.
Assay [20] deals with Pseudomonas aeruginosa. The assay is described as follows: Antimicrobial activity against NfxB- and AlgU-negative Pseudomonas aeruginosa K2895. Format: functional.
Assay [21] concerns Pseudomonas aeruginosa. In words: Antimicrobial activity against NfxB- and AlgU-negative Pseudomonas aeruginosa K2895 harboring plasmid pMMB206. Format: functional.
The test system of assay [22] is Pseudomonas aeruginosa. The assay is described as follows: Antimicrobial activity against NfxB-and AglU-negative Pseudomonas aeruginosa K2895 harboring plasmid pMMB206 carrying AlgU gene. Format: functional.
For assay [23], the system named is Pseudomonas aeruginosa. The assay is described as follows: Antimicrobial activity against CDJ -positive Pseudomonas aeruginosa K2889. Format: functional. An outline of the steps:
as §1

The subject of assay [24] is Pseudomonas aeruginosa. The assay is described as follows: Antimicrobial activity against CDJ -negative Pseudomonas aeruginosa K2891. Format: functional.
The test system of assay [25] is Pseudomonas aeruginosa. In words: Induction of PmexCD-oprJ-lacZ expression in Pseudomonas aeruginosa K2899 at 1.25 ug/ml by beta-galactosidase reporter assay. Format: functional, organism-based. (A reporter such as luciferase makes a cellular process visible.)
For assay [26], the system named is Pseudomonas aeruginosa. The assay is described as follows: Induction of PmexCD-oprJ-lacZ expression in AlgU-negative Pseudomonas aeruginosa K2901 at 0.16 ug/ml by beta-galactosidase reporter assay. Format: functional, organism-based.
The test system of assay [27] is Pseudomonas aeruginosa. In words: Induction of PmexCD-oprJ-lacZ expression in Pseudomonas aeruginosa K2899 at 0.125 ug/ml by beta-galactosidase reporter assay. Format: functional, organism-based.
Assay [28] deals with Pseudomonas aeruginosa. The assay is described as follows: Induction of PmexCD-oprJ-lacZ expression in AlgU-negative Pseudomonas aeruginosa K2901 at 0.125 ug/ml by beta-galactosidase reporter assay. Format: functional, organism-based.
In assay [29] the test system is Pseudomonas aeruginosa. The assay is described as follows: Induction of PmexCD-oprJ-lacZ expression in Pseudomonas aeruginosa K2899 at 3.1 ug/ml by beta-galactosidase reporter assay. Format: functional, organism-based.
The test system of assay [30] is Pseudomonas aeruginosa. In words: Induction of PmexCD-oprJ-lacZ expression in AlgU-negative Pseudomonas aeruginosa K2901 at 3.1 ug/ml by beta-galactosidase reporter assay. Format: functional, organism-based.
Assay [31] relates to Pseudomonas aeruginosa. In words: Induction of PmexCD-oprJ-lacZ expression in Pseudomonas aeruginosa K2899 at 15 ug/ml by beta-galactosidase reporter assay. Format: functional, organism-based.
Assay [32] relates to Pseudomonas aeruginosa. The assay is described as follows: Induction of PmexCD-oprJ-lacZ expression in AlgU-negative Pseudomonas aeruginosa K2901 at 15 ug/ml by beta-galactosidase reporter assay. Format: functional, organism-based.
Assay [33] has as its system Pseudomonas aeruginosa. In words: Induction of PmexCD-oprJ-lacZ expression in Pseudomonas aeruginosa K2899 at 11.6 ug/ml by beta-galactosidase reporter assay. Format: functional, organism-based.
Assay [34] has as its system Pseudomonas aeruginosa. The assay is described as follows: Induction of PmexCD-oprJ-lacZ expression in AlgU-negative Pseudomonas aeruginosa K2901 at 11.6 ug/ml by beta-galactosidase reporter assay. Format: functional, organism-based.
Assay [35] relates to Pseudomonas aeruginosa. In words: Induction of PmexCD-oprJ-lacZ expression in Pseudomonas aeruginosa K2899 at 8 ug/ml by beta-galactosidase reporter assay. Format: functional, organism-based.
In assay [36] the test system is Pseudomonas aeruginosa. In words: Induction of PmexCD-oprJ-lacZ expression in AlgU-negative Pseudomonas aeruginosa K2901 at 8 ug/ml by beta-galactosidase reporter assay. Format: functional, organism-based.
Assay [37] has as its system Pseudomonas aeruginosa. The assay is described as follows: Induction of PmexCD-oprJ-lacZ expression in Pseudomonas aeruginosa K2899 at 16 ug/ml by beta-galactosidase reporter assay. Format: functional, organism-based.
Assay [38] deals with Pseudomonas aeruginosa. In words: Induction of PmexCD-oprJ-lacZ expression in AlgU-negative Pseudomonas aeruginosa K2901 at 16 ug/ml by beta-galactosidase reporter assay. Format: functional, organism-based.
For assay [39], the system named is Pseudomonas aeruginosa. The assay is described as follows: Induction of mexCD-oprJ expression in AlgU-negative and NfxB-negative Pseudomonas aeruginosa K2895.

We go through three compounds from ChEMBL document CHEMBL1275566, “MexCD-OprJ multidrug efflux system of Pseudomonas aeruginosa: involvement in chlorhexidine resistance and induction by membrane-damaging agents dependent upon the AlgU stress response sigma factor” (2008).

By MIC is commonly meant the least concentration at which growth counts as inhibited. Lower therefore signals a more susceptible organism.

Values after ≈ are worked out from the molar mass of the structure shown. Active and inactive are the calls of the source. The calls are words filed in the database; no cut-off is given here.

On to `CCCCC(CC)CNC(=N)NC(=N)NCCCCCCNC(=N)NC(=N)NCC(CC)CCCC` (centres undefined), for which the result with Pseudomonas aeruginosa [1] was Active.
Regarding CETRIMIDE, the outcome in the assay with Pseudomonas aeruginosa [2] was Active.
In the case of `N=C(NCCCCCCNC(=N)NC(=N)Nc1ccc(Cl)cc1)NC(=N)Nc1ccc(Cl)cc1` [CHLORHEXIDINE], the result with Pseudomonas aeruginosa [3], in the assay with Pseudomonas aeruginosa [4], in the assay on Pseudomonas aeruginosa [5], in the assay with Pseudomonas aeruginosa [6], with Pseudomonas aeruginosa [7] and with Pseudomonas aeruginosa [8] was Active. For the same compound, the outcome with Pseudomonas aeruginosa [9], in the assay with Pseudomonas aeruginosa [25], with Pseudomonas aeruginosa [26], in the assay on Pseudomonas aeruginosa [27], in the assay on Pseudomonas aeruginosa [28] and in the assay on Pseudomonas aeruginosa [29] was Active. Besides, the result in the assay on Pseudomonas aeruginosa [30], in the assay with Pseudomonas aeruginosa [31], in the assay on Pseudomonas aeruginosa [32], in the assay on Pseudomonas aeruginosa [33], in the assay with Pseudomonas aeruginosa [34] and in the assay with Pseudomonas aeruginosa [35] was Active. Moreover, the result in the assay on Pseudomonas aeruginosa [36], in the assay with Pseudomonas aeruginosa [37], with Pseudomonas aeruginosa [38] and in the assay with Pseudomonas aeruginosa [39] was Active. The MIC against Pseudomonas aeruginosa [10] amounted to 10 µg/mL (≈ 19.8 µM); in the assay with Pseudomonas aeruginosa [11] it was 2.5 µg/mL (≈ 4.95 µM); with Pseudomonas aeruginosa [12], 1.25 µg/mL (≈ 2.47 µM); in the assay with Pseudomonas aeruginosa [13], 0.625 µg/mL (≈ 1.24 µM); in the assay with Pseudomonas aeruginosa [14], 10 µg/mL (≈ 19.8 µM); with Pseudomonas aeruginosa [15] it was 5 µg/mL (≈ 9.89 µM). The MIC stood at 2.5 µg/mL (≈ 4.95 µM) against Pseudomonas aeruginosa [16]; 2.5 µg/mL (≈ 4.95 µM) against Pseudomonas aeruginosa [17]; 10 µg/mL (≈ 19.8 µM) against Pseudomonas aeruginosa [18]; 20 µg/mL (≈ 39.6 µM) against Pseudomonas aeruginosa [19]; 2.5 µg/mL (≈ 4.95 µM) against Pseudomonas aeruginosa [20]; 2.5 µg/mL (≈ 4.95 µM) against Pseudomonas aeruginosa [21]. Moreover, the MIC is 20 µg/mL (≈ 39.6 µM) with Pseudomonas aeruginosa [22], over 50 µg/mL against Pseudomonas aeruginosa [23] and 10 µg/mL (≈ 19.8 µM) in the assay on Pseudomonas aeruginosa [24].
